In the library only some 2.1% were active in any assay of this set; here they are far more common.
DENV2 CPE rescue: inhibitors of DENV2 cytopathic effect | DENV2-infected cells, cytopathic effect rescue, plate reader | 350,000 compounds, 1.7% hits | CPE inhibition, % at 9.99 µM; in the data active means CPE inhibition above about 20%, passing the limit was not always enough; inconclusive means no clear call, values can overlap the other calls; tested in BHK-21 cells;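 further: 0% = median of neutral control wells and 100% = median of positive control wells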
Xi reactivation: reactivates the inactive X chromosome in mouse fibroblasts; XiGFP mouse fibroblasts, % GFP-positive cells imaging, 3 d; cells co-treated with 5-aza-dC sensitizer; scaled so ellipticine positive control = 100%; activation, % at 7.58 µM; 360,000 compounds, 0.055% hits;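 active means mean normalized replicate activation at least 10% and every replicate at or above 10%; inconclusive means only one of the two criteria met; inactive means mean below 10% and not all replicates reach 10%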;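 further: 0% = median of on-plate neutral control wells and 100% = ellipticine 6 µM median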
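Schedule: 3 d treatment, 15 min room-temperature fixation; system: 68-5-11 XiGFP fibroblast line; buffer or medium: DMEM plus 5-aza-dC sensitizer; control set: ellipticine 6 µM positive control; compound: one concentration, pinned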
Cneo AK release: causes C. neoformans cell lysis. adenylate kinase release luminescence, 4 h; normalised: neutral wells 0, clomiphene wells 100. lysis activity, % at 15 µM. 360,000 compounds, 0.2% hits;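 active means mean lysis activity across replicates of at least 80%, whatever share of replicates individually reach that level; inactive means mean lysis activity below 80%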
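Test system: log-phase Cryptococcus neoformans yeast cells. Input: 5 × 10^6 yeast cells/mL. Medium: fresh YPD growth medium. Doses: single dose. Incubation: static 4 h at 37 °C with compound, 1 h detection. Measured by: luminescent adenylate kinase detection reagent. Read-out: signal increase indicating cell lysis. Benchmarks: Clomiphene.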
Statin myotox sup: suppression of simvastatin myotoxicity. C2C12 myotubes + simvastatin, ATP luminescence, 48 h; scaled: DMSO 0, geranylgeraniol control 100. 330,000 compounds, 0.78% hits. rescue of ATP level, % at 7.49 µM. AID 602340;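 active means mean ATP rescue above about 67%, or every replicate alone reaching that limit, limit read from the data, passing the limit was not always enough; inconclusive means no clear call, values can overlap the other calls; inactive means mean under the limit and some replicate under it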;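 further: myotubes were challenged with 10 µM simvastatin during compound exposure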
* marks the source's active call; other numbers are inactive results.

For O=[N+]([O-])c1ccccc1/C=N/Nc1nccnc1Cl the results were Cneo AK release 2 and Statin myotox sup 112*.
`Cc1nnc(N(C)C(=O)c2cccnc2)s1` gave Cneo AK release 0 and Statin myotox sup 87*.
COc1ccc(NC(=O)N2[C@@H]3CNC[C@H]2C3c2ccc(-c3ccc(F)cc3)cc2)cc1 (stereo partly specified) was read as DENV2 CPE rescue 0 and Xi reactivation 0.
For C[C@@H]1CCCCO[C@H](CN(C)S(=O)(=O)c2ccccc2)[C@H](C)CN([C@@H](C)CO)C(=O)c2cc(NC(=O)Nc3ccc(F)cc3)ccc2O1 the results were DENV2 CPE rescue -12, Xi reactivation 0 and Cneo AK release 0.
C[C@@H]1CN([C@@H](C)CO)C(=O)c2cc(NS(=O)(=O)c3ccc(F)cc3)ccc2O[C@@H](C)CCCCO[C@@H]1CN(C)C(=O)Cc1ccccc1 was read as DENV2 CPE rescue -15, Xi reactivation 0 and Cneo AK release -11.
Screening O=C(Cc1cccc(NC(=O)C2CCCN(C(=O)C3CC3)C2)c1)Nc1cccc(C(=O)N2CCCCC2)c1 (stereo unspecified) returned DENV2 CPE rescue 59*, Cneo AK release -3 and Statin myotox sup 15.
For Oc1ccc(-c2cn3c(n2)SCC3)cc1 the results were Cneo AK release -2 and Statin myotox sup 97*.
For O=C(N[C@@H]1C=C[C@@H](CC(=O)N2CCCCC2)O[C@H]1CO)c1ccc2c(c1)OCO2 the results were DENV2 CPE rescue 1, Xi reactivation 0, Cneo AK release -12 and Statin myotox sup 4.
For C#CCN(C[C@H]1[C@H](OC(=O)Nc2c(C)noc2C)[C@H](OC(=O)Nc2c(C)noc2C)C[C@@H](C(=O)OC)[C@H]1C(=O)OC)S(=O)(=O)c1ccc(C)cc1 the results were DENV2 CPE rescue 70*, Xi reactivation 1, Cneo AK release 4 and Statin myotox sup 0.
For COCCNC(=O)C(c1ccc(C)o1)N(Cc1ccc(OC)cc1)C(=O)Cn1nnc2ccccc21 (stereo unspecified) the results were Cneo AK release 2 and Statin myotox sup 104*.
`CO[C@@H]1CN(C)C(=O)c2ccc(NC(=O)c3ccccc3)cc2OC[C@H](C)N(CC2CC2)C[C@@H]1C` gave DENV2 CPE rescue 3, Xi reactivation 0, Cneo AK release -3 and Statin myotox sup -10.
CC(C)NC(=O)N(C)C[C@H]1Oc2c(NC(=O)c3cnccn3)cccc2C(=O)N([C@H](C)CO)C[C@@H]1C was read as DENV2 CPE rescue -8, Xi reactivation 2, Cneo AK release -1 and Statin myotox sup -9.
`CCOC(=O)N1CCN(C(=O)Cn2nc(C)c3sc4ccccc4c3c2=O)CC1` gave Cneo AK release 4 and Statin myotox sup 103*.
C[C@@H]1CN([C@@H](C)CO)C(=O)Cc2cc(NS(=O)(=O)c3cn(C)cn3)ccc2O[C@H]1CN(C)Cc1ccc(-c2ccccc2)cc1 was read as DENV2 CPE rescue 26*, Xi reactivation -1 and Statin myotox sup inconclusive.
For C[C@@H]1CCCCO[C@@H](CN(C)CC2CCCCC2)[C@H](C)CN([C@H](C)CO)C(=O)c2cc(NC(=O)Nc3cccc4ccccc34)ccc2O1 the results were DENV2 CPE rescue 118*, Xi reactivation -1 and Cneo AK release 1.
For O=C(O)c1ccc[n+](Cc2ccc([N+](=O)[O-])cc2)c1 the results were DENV2 CPE rescue 4, Xi reactivation 0, Cneo AK release -2 and Statin myotox sup 7.
For CCCN(C)C[C@@H]1Oc2ncc(-c3ccccc3)cc2C(=O)N([C@@H](C)CO)C[C@H]1C the results were Statin myotox sup 2.
Cc1noc(C)c1NC(=O)N(C)C[C@@H]1OCCCC[C@H](C)Oc2ccc(NS(=O)(=O)c3cccs3)cc2C(=O)N([C@@H](C)CO)C[C@H]1C was read as DENV2 CPE rescue 22*, Xi reactivation -1 and Cneo AK release -2.
For Cc1ccc(NC(=O)C2(c3ccccc3)CC2(Cl)Cl)cc1C (stereo unspecified) the results were Cneo AK release -1 and Statin myotox sup 143*.
`O=[N+]([O-])c1ccccc1OCc1nc(-c2cccs2)no1` gave DENV2 CPE rescue 23* and Xi reactivation 0.
Screening C[C@@H]1CN([C@H](C)CO)S(=O)(=O)c2ccc(-c3cccnc3)cc2O[C@@H]1CN(C)Cc1ccncc1 returned DENV2 CPE rescue inconclusive, Xi reactivation -1, Cneo AK release -2 and Statin myotox sup -26.
`C[C@@H]1CN([C@H](C)CO)C(=O)c2cc(-c3cccnc3)cnc2O[C@H]1CN(C)C(=O)Nc1ccc2c(c1)OCO2` gave DENV2 CPE rescue -5, Xi reactivation 0, Cneo AK release -1 and Statin myotox sup 2.
Screening CC(C)NC(=O)Nc1ccc2c(c1)CC(=O)N([C@H](C)CO)C[C@@H](C)[C@@H](CN(C)Cc1ccc(C(=O)O)cc1)O2 returned DENV2 CPE rescue 68*, Xi reactivation 0, Cneo AK release -3 and Statin myotox sup 1.
`O=C(C[C@H]1C[C@H]2c3cc(NC(=O)c4ccc5c(c4)OCO5)ccc3O[C@H]2[C@H](CO)O1)NCCc1ccccc1` gave DENV2 CPE rescue -2, Xi reactivation 0, Cneo AK release -3 and Statin myotox sup 0.
Screening COc1ccc(NC(=O)Nc2ccc3c(c2)C(=O)N([C@@H](C)CO)C[C@@H](C)[C@H](CN(C)C(=O)Nc2ccccc2)OCCCC[C@H](C)O3)cc1 returned DENV2 CPE rescue -3, Xi reactivation 0, Cneo AK release -3 and Statin myotox sup -14.
Screening CCCNC(=O)CC(NS(=O)(=O)c1ccc(OC)cc1)c1ccco1 (stereo unspecified) returned DENV2 CPE rescue 5 and Xi reactivation 0.
CCC(=O)Nc1ccc2c(c1)OC[C@@H](C)N(C(=O)CN1CCOCC1)C[C@H](C)[C@@H](OC)CN(C)C2=O was read as DENV2 CPE rescue 12, Xi reactivation 0, Cneo AK release -3 and Statin myotox sup -17.
Screening O=S(=O)(c1ccccc1)N1CC2(C1)[C@H](c1ccccc1)[C@@H](CO)N2CC1CCCC1 returned DENV2 CPE rescue -13 and Xi reactivation 0.

Screening results: PubChem BioAssay, Broad Institute
